# Reference: ChEMBL document CHEMBL1121949, “Species- or isozyme-specific enzyme inhibitors. 8. Synthesis of disubstituted two-substrate condensation products as inhibitors of rat adenylate kinases” (J Med Chem, 1982)
# “And” between values parts separate entries of the source, which are not always exact repeats. Equal values may be shown once.
# Columns and labels:
# [1] = molecular target: T1, Adenylate kinase 2, mitochondrial (Rattus norvegicus, UniProt P29410); assay: Inhibitory activity against rat adenylate kinase II was determined in the presence of AMP
# In short: (§1)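 Rat adenylate kinase isozymes AK II or AK-M were used, with AMP or ATP as the varied substrate. Substrate and inhibitor constants (Ki) came from steady-state kinetics. ATP derivatives, and P1,P5-pentaphosphate derivatives with Ki above 0.10 mM, were added as 1:1 Mg complexes, made by adding MgSO4 to their stock solutions.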
# [2] = molecular target: T2, Adenylate kinase isoenzyme 1 (Rattus norvegicus, UniProt P39069); assay: Inhibitory activity against rat Adenylate kinase M isoenzyme in the presence of AMP; in short: as §1
# T2 sequence (P39069 whole entry): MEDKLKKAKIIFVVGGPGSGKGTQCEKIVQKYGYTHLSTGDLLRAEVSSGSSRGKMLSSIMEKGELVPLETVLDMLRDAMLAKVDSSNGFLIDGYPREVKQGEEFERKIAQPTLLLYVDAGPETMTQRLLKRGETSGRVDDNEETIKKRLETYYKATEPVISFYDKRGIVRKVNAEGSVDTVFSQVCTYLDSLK
# [3] = Relative potency inhibitory calculated as the ratio of AK-II/AK-M
# [4] = Inhibitory activity against rat adenylate kinase M (AK-M)isoenzyme in the presence of ATP competitive inhibition; in short: as §1
# [5] = Inhibitory potency against AK M was calculated using the equation KM(ATP) / Ki(ATP varied)
# [6] = Inhibitory potency against AK II was calculated using the equation KM(ATP) / Ki(ATP varied)
# [7] = molecular target: T1, Adenylate kinase 2, mitochondrial; assay: Inhibitory activity against rat adenylate kinase II was determined in the presence of AMP, competitive and non competitive inhibition; in short: as §1
# [8] = Inhibitory activity against rat adenylate kinase M (AK-M)isoenzyme in the presence of AMP competitive inhibition; in short: as §1
# [9] = molecular target: T1, Adenylate kinase 2, mitochondrial; assay: Inhibitory activity against rat adenylate kinase II was determined in the presence of ATP, competitive inhibition
# [10] = molecular target: T1, Adenylate kinase 2, mitochondrial; assay: Inhibitory activity against rat adenylate kinase II was determined in the presence of AMP, non competitive inhibition; in short: as §1
# [11] = molecular target: T2, Adenylate kinase isoenzyme 1; assay: Inhibitory activity against rat Adenylate kinase M isoenzyme in the presence of ATP non competitive inhibition
# [12] = molecular target: T1, Adenylate kinase 2, mitochondrial; assay: Inhibitory activity against rat adenylate kinase II was determined in the presence of ATP, non competitive inhibition; in short: as §1
# [13] = molecular target: T2, Adenylate kinase isoenzyme 1; assay: Inhibitory activity against rat Adenylate kinase M isoenzyme in the presence of ATPnon competitive inhibition; in short: as §1
# [14] = molecular target: T1, Adenylate kinase 2, mitochondrial; assay: Inhibitory activity against rat adenylate kinase II was determined in the presence of ATP; in short: as §1
# [15] = molecular target: T2, Adenylate kinase isoenzyme 1; assay: Inhibitory activity against rat Adenylate kinase M isoenzyme in the presence of ATP; in short: as §1
# [16] = molecular target: T2, Adenylate kinase isoenzyme 1; assay: Inhibitory activity against rat Adenylate kinase M isoenzyme in the presence of ATP non competitive inhibition; in short: as §1
# [17] = molecular target: T1, Adenylate kinase 2, mitochondrial; assay: Inhibitory activity against rat adenylate kinase II was determined in the presence of AMP, competitive inhibition; in short: as §1
# [18] = molecular target: T2, Adenylate kinase isoenzyme 1; assay: Inhibitory activity against rat Adenylate kinase M isoenzyme in the presence of ATP competitive inhibition
# [19] = molecular target: T1, Adenylate kinase 2, mitochondrial; assay: Inhibitory activity against rat adenylate kinase II was determined in the presence of ATP, competitive inhibition; in short: as §1
# [20] = Inhibitory activity against rat adenylate kinase M (AK-M)isoenzyme in the presence of AMP non competitive; in short: as §1
# [21] = Inhibitory activity against rat adenylate kinase M (AK-M)isoenzyme in the presence of ATP non competitive; in short: as §1
Relative inhibitory potency [3],Inhibitory potency [5],Inhibitory potency [6],Ki [9],SMILES,other results
–,–,–,–,Nc1ncnc2c1ncn2[C@@H]1O[C@H](COP(=O)(O)O)[C@@H](O)[C@H]1O [ADENOSINE PHOSPHATE],Ki [1]: 80 µM; Km [2]: 580 µM
0.36,4.8,1.7,52 µM,CCC[C@@H](OP(=O)(O)OP(=O)(O)OP(=O)(O)OP(=O)(O)OP(=O)(O)OC[C@H]1OC(n2c(SCC)nc3c(N)ncnc32)[C@H](O)[C@@H]1O)[C@H]1OC(n2cnc3c(N)ncnc32)[C@H](O)[C@@H]1O (stereo partly specified),Ki [4]: 0.12 mM; Ki [7]: 63 µM; Ki [8]: 0.16 mM
5.9,190,1120,0.06 µM and 0.08 µM,CCSc1nc2c(N)ncnc2n1C1O[C@H](COP(=O)(O)OP(=O)(O)OP(=O)(O)OP(=O)(O)OP(=O)(O)OC[C@H]2OC(n3cnc4c(N)ncnc43)[C@H](O)[C@@H]2O)[C@@H](O)[C@H]1O (stereo partly specified),Ki [4]: 0.003 mM; Ki [8]: 0.0035 mM
3.3,18.4,60,1.5 µM,CCSc1nc2c(N)ncnc2n1C1O[C@H](COP(=O)(O)OP(=O)(O)OP(=O)(O)OP(=O)(O)OP(=O)(O)O[C@H](C)[C@H]2OC(n3cnc4c(N)ncnc43)[C@H](O)[C@@H]2O)[C@@H](O)[C@H]1O (stereo partly specified),Ki [4]: 0.031 mM; Ki [8]: 0.031 mM; Ki [10]: 0.0028 mM
–,–,–,–,Nc1ncnc2c1ncn2[C@@H]1O[C@H](CO)[C@@H](O)[C@H]1O [ADENOSINE],Ki [11]: 82 mM; Ki [10]: 92 mM; Ki [12]: 87 mM
> 2.4,< 0.084,0.2,450 µM,CCC[C@@H](OP(=O)(O)OP(=O)(O)OP(=O)(O)O)[C@H]1OC(n2cnc3c(N)ncnc32)[C@H](O)[C@@H]1O (stereo partly specified),Ki [13]: 4.5 mM
0.13,–,–,–,C[C@@H](OP(=O)(O)OP(=O)(O)OP(=O)(O)O)[C@H]1OC(n2cnc3c(N)ncnc32)[C@H](O)[C@@H]1O (stereo partly specified),Ki [14]: 2.2 mM; Ki [15]: 1.8 mM
–,–,–,–,CCSc1nc2c(N)ncnc2n1[C@@H]1O[C@H](COP(=O)(O)OP(=O)(O)OP(=O)(O)O)[C@@H](O)[C@H]1O,Ki [15]: 6.1 mM
> 1.8,< 0.095,0.17,–,Nc1ncnc2c1ncn2C1O[C@H](CCP(=O)(O)OP(=O)(O)OP(=O)(O)O)[C@@H](O)[C@H]1O (stereo partly specified),Ki [16]: 4 mM; Ki [17]: 540 µM
–,–,–,–,Nc1ncnc2c1ncn2[C@@H]1O[C@H](COP(=O)(O)OP(=O)(O)OP(=O)(O)O)[C@@H](O)[C@H]1O [ADENOSINE TRIPHOSPHATE],Ki [16]: 0.57 mM; Ki [12]: 0.09 mM
0.11,1.9,0.2,–,CCC[C@H](OP(=O)(O)OP(=O)(O)OP(=O)(O)O)[C@H]1OC(n2cnc3c(N)ncnc32)[C@H](O)[C@@H]1O (stereo partly specified),Ki [18]: 300 µM; Ki [19]: 0.45 mM
> 22,< 0.63,14,10 µM and 6.4 µM,CCSc1nc2c(N)ncnc2n1C1O[C@H](COP(=O)(O)OP(=O)(O)OP(=O)(O)OP(=O)(O)OP(=O)(O)OC[C@H]2OC(n3c(SCC)nc4c(N)ncnc43)[C@H](O)[C@@H]2O)[C@@H](O)[C@H]1O (stereo partly specified),Ki [20]: 0.9 mM; Ki [21]: 0.6 mM
–,< 0.21,0.045,–,C[C@H](OP(=O)(O)OP(=O)(O)OP(=O)(O)O)[C@H]1OC(n2cnc3c(N)ncnc32)[C@H](O)[C@@H]1O (stereo partly specified),Ki [16]: 1.8 mM; Ki [19]: 2 mM
